As a reminder, the IC50 is the concentration that gives 50% inhibition. A high value points to weaker potency in that assay.

A short description of assay [1]: Ratio of IC50 value determined in CHO-MG cell lines to the IC50 value determined in CHO cell lines was evaluated.
Assay [2] concerns CHO-MG (Chinese hamster). In words: Cytotoxicity in CHO-MG cell lines. Conditions: Cricetulus griseus.
Assay [3] is described as follows: Ratio of IC50 value determined in L1210 cell lines to the IC50 value determined in DFMO treated L1210 cell lines was evaluated. The class given is functional.
Assay [4] relates to L1210. In words: Cytotoxicity in DFMO treated L1210 cell lines. The settings on record: Mus musculus. Type of assay: functional, cell-based. Put shortly: (§1)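 L1210 murine leukemia cells, early to mid log phase, in RPMI with 10% FCS, glutamine, antibiotics and 2 mM aminoguanidine at 37 °C, 5% CO2. Cells were seeded at 5 × 10^4 cells/mL with drug added at seeding. For line 3, DFMO at 5 mM was present in the medium from drug addition. After 48 h of exposure, growth was read as MTT formazan absorbance at 540 nm.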

The test system of assay [5] is L1210. In words: Cytotoxicity in L1210 cell lines. Type of assay: functional, cell-based. Conditions: Mus musculus. Summed up: as §1
The test system of assay [6] is CHO (Chinese hamster). In words: Cytotoxicity in CHO cell lines. The settings on record: Cricetulus griseus.

On to `Cl.Cl.NCCOCCOCCNCc1c2ccccc2cc2ccccc12`, for which the Ratio in assay [1] came to 1.3; in assay [3], 0.7. Also, the IC50 in assay [2] is 15.9 µM; in assay [4] it was 17 µM; in assay [5] it was 11.3 µM; in assay [6], 12.6 µM.
With `Cl.Cl.NCCCCCCCCNCc1c2ccccc2cc2ccccc12`, the figures for the Ratio in assay [1] and in assay [3] were 1 and 0.7, respectively. For the same compound, the IC50 in assay [2] worked out at 4.9 µM; in assay [4], 4.6 µM; in assay [5], 3 µM; in assay [6], 4.9 µM.
As to `Cl.NCCCCNCCCCNCc1cccc2ccccc12`, the IC50 is over 100 µM in assay [2] and 0.6 µM in assay [6]. In addition, the Ratio in assay [3] was 1.1.
With `Cl.NCCCCNCCCCNCc1c2ccccc2cc2ccccc12`, the IC50 in assay [2] was found to be 66.7 µM; in assay [6], 0.45 µM. The Ratio in assay [3] is reported as 2.
`Cl.NCCCCNCCCCNCc1ccccc1`: in assay [3], the Ratio is 0.1. The compound also gave an IC50 in assay [4] of 421 µM.
Take `Cl.NCCCCNCCCCNCc1ccc2ccc3cccc4ccc1c2c34`: the IC50 in assay [2] was found to be 15.5 µM; in assay [4], 0.36 µM; in assay [6], 0.46 µM. Besides, the Ratio in assay [3] is on record as 1.1.
With `Cl.NCCCNCCCCNCc1c2ccccc2cc2ccccc12`, the Ratio was 24 in assay [1] and 2 in assay [3]. Also, the IC50 in assay [2] turned out to be 9.5 µM; in assay [6], 0.4 µM.
On to `Cl.NCC(O)CNCCCCNCc1c2ccccc2cc2ccccc12` (stereo unspecified), for which the Ratio in assay [1] is 1; in assay [3] it was 0.7. The IC50 in assay [2] was determined as 9.5 µM; in assay [4] it was 2.3 µM; in assay [5], 1.5 µM; in assay [6] it was 9.1 µM.
As for `CCCCNCc1c2ccccc2cc2ccccc12.Cl`, the results for the IC50 in assay [2] and in assay [6] were 11.2 µM and 10.5 µM, respectively. Also, the Ratio in assay [3] was 0.7.
Take `Cl.Cl.NCCCCNCc1c2ccccc2cc2ccccc12`: the figures for the IC50 in assay [2] and in assay [6] were 7.6 µM and 7.7 µM, respectively. The Ratio in assay [3] is 0.7.
As to `Cl.NC1CCC(NCCCCNCc2c3ccccc3cc3ccccc23)CC1` (stereo unspecified), the Ratio in assay [1] is recorded as 7; in assay [3], 1.4. Moreover, the IC50 in assay [2] amounted to 17.4 µM; in assay [4], 0.7 µM; in assay [5], 1 µM; in assay [6], 2.5 µM.

These data come from ChEMBL document CHEMBL1145903, “Defining the molecular requirements for the selective delivery of polyamine conjugates into cells containing active polyamine transporters” (J Med Chem, 2003).
